A selection: hits, their analogues and other compounds. The true share with any hit is near 2.4%.
NadD inh = inhibitors of S. aureus NadD, primary screen, biochemical, colorimetric, uHTS | Nicotinate-nucleotide adenylyltransferase NadD (Staphylococcus aureus N315) | actives 0.78% (n = 360,000) | purified NadD enzyme, colorimetric absorbance read-out | inhibition, % at 20 µM; in the data active = inhibition above about 26%
SUMO1 PPI mod = modulators of SUMO1 protein-protein interactions, primary screen, biochemical, uHTS; actives 0.33% (n = 360,000); inhibition, % at 20 µM; SUMO1 binding to a labelled peptide, TR-FRET, 1 h; in the data active = inhibition above about 37%
Target sequence (P63165 whole entry, looked up): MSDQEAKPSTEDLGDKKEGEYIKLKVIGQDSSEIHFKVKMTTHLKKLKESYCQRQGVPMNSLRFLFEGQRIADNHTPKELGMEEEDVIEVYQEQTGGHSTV
STEP block = STEP phosphatase inhibitors, primary screen, biochemical, fluorescence intensity, uHTS | Tyrosine-protein phosphatase non-receptor type 5 (Homo sapiens), P54829 | recombinant STEP, OMFP fluorogenic substrate | inhibition, % at 20 µM | actives 0.25% (n = 360,000) | AID 588621, 2011;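 active = inhibition at 20 µM, scaled per plate between control wells, above about 37%, limit read from the data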;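 also: 0% = DMSO with enzyme and substrate and 100% = substrate only without enzyme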
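Assay system: isolated STEP enzyme. Buffer or medium: pH 6.0 Bis-Tris with DTT and Tween 20. Also added: fluorogenic phosphatase substrate OMFP at 25 µM final. Dosing: 20 µM, 1% DMSO. Timing: 20 min reaction, room temperature, in the dark. Measured by: fluorescence intensity, excitation 480 nm, emission 540 nm. Evaluation: normalized % inhibition.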
LMPTP inh = LMPTP phosphatase inhibitors, primary screen, biochemical, fluorescence intensity, uHTS; actives 0.22% (n = 360,000); recombinant LMPTP-A, OMFP fluorogenic substrate; inhibition, % at 20 µM; Low molecular weight phosphotyrosine protein phosphatase (Homo sapiens), P24666;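 active = compounds that cut the enzyme signal by at least half of the control window in the single-dose screen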;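 also: plate controls were DMSO wells with enzyme plus substrate for no effect and substrate without enzyme for full effect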
Target sequence (P24666 whole entry, looked up): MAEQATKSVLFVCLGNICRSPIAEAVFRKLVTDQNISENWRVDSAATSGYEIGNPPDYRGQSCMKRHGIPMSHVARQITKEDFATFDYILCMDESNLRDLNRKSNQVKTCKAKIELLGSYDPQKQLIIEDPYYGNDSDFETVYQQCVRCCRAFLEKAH
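Material: LMPTP-A; amount: 0.625 nM enzyme; doses: single 20 µM dose; times: reaction 50 min, room temperature, dark; technique: fluorescence intensity of OMFP turnover product; benchmarks: no-enzyme and uninhibited controls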
Scp1 inh = Scp-1 phosphatase inhibitors, primary screen, biochemical, colorimetric, uHTS; Carboxy-terminal domain RNA polymerase II polypeptide A small phosphatase 1 (Homo …; AID 493091, 2011; Recombinant Scp1, phosphopeptide, malachite green phosphate absorbance; inhibition, % at 20 µM; actives 0.88% (n = 340,000);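 active = inhibition above about 50% at 20 µM, limit read from the data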;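 also: plate controls were DMSO wells with enzyme for no effect and wells lacking enzyme for full effect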
Target sequence (Q9GZU7 76-261 limits assumed): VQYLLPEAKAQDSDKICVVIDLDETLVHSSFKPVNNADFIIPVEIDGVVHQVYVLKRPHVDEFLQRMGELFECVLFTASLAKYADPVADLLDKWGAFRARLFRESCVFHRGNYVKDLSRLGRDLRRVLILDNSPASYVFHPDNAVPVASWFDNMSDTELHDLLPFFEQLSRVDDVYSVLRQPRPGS
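Test system: SCP-1 phosphatase catalytic domain, residues 76-261; measured by: colorimetric phosphate reagent with accelerator and stabiliser, absorbance at 630 nm; timing: enzyme reaction 45 min at room temperature, colour 5 min, stabilisation 30 min; also added: Phosphorylated 17-residue peptide substrate; compound dosing: one concentration, 20 µM, with 1.0% DMSO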
DNMT1 block = human DNMT1 methyltransferase inhibitors, primary screen, biochemical, molecular beacon, fluorescence, HinP1I cleavage, uHTS; inhibition (reported as % activation of signal), % at 10 µM; actives 0.83% (n = 360,000); in the data active = inhibition above about 50%
NadD conf = inhibitors of S. aureus NadD, confirmation, biochemical, colorimetric, single concentration | shares compounds with NadD inh | purified S. aureus NadD, colorimetric enzyme assay | inhibition, % at 20 µM | actives 13% (n = 2,000) | AID 624309, 2012; in the data active = inhibition mostly above about 42%, no sharp cut-off; inactive = mostly below about 42%
* marks the source's active call; other numbers are inactive results; x = no result shown.

SMILES | NadD inh | SUMO1 PPI mod | STEP block | LMPTP inh | Scp1 inh | DNMT1 block | NadD conf
FC(F)Oc1ccc(NC(=S)NNc2ccnc3cc(Cl)ccc23)cc1 | 31.8* | -9.9 | 9.9 | 9.2 | 3.2 | -13.1 | 18.1
Cc1ccc(-n2nnnc2-c2cnc(-c3cccnc3)nc2C(F)(F)F)cc1 | -6.0 | -2.8 | 1.8 | -0.6 | -3.6 | -3.1 | x
COc1ccc(C2=NN(C(=O)CSc3nc(=O)n4cc(C)ccc4n3)C(c3ccc(C)cc3)C2)cc1 (stereo unspecified) | 49.2* | -114.9 | 1.4 | 5.1 | -0.1 | -4.9 | 14.7
COc1ccc(-c2cc(C(=O)Nc3ccc(S(=O)(=O)Nc4onc(C)c4C)cc3)c3ccccc3n2)cc1 | 28.8* | -8.7 | -2.4 | -0.3 | 6.0 | -12.3 | 65.7*
O=C(NCCNS(=O)(=O)c1ccccc1)c1ccc([N+](=O)[O-])cc1 | 1.6 | -32.9 | 1.0 | -0.8 | 4.4 | -0.2 | x
O=C(Cc1ccccc1)N1CCC(O)(c2cccnc2)CC1 | -1.1 | 4.0 | 0.7 | 1.3 | 0.0 | 1.9 | x
Cc1cccc(COc2ccc(/C=N/NC(=O)c3nnn(-c4nonc4N)c3CN3CCCCC3)cc2)c1 | 30.7* | -2.9 | -0.2 | 3.2 | -13.6 | -5.3 | 10.4
Cc1ccc(C(=O)CSc2nc3ccc(C(=O)NCCN4CCCCC4)cc3c(=O)[nH]2)cc1 | 3.8 | 3.8 | -0.7 | -2.2 | -5.6 | -0.8 | x
Cc1ccccc1N1CC(C(=O)Nc2nnc(SCc3ccccn3)s2)CC1=O (stereo unspecified) | 20.5 | 9.9 | -2.3 | -0.1 | -6.0 | -2.1 | x
Cc1nc(SCC(=O)c2cc3ccccc3oc2=O)c(C#N)c(-c2ccccc2)c1C(=O)Nc1ccccc1 | 28.4* | 1.8 | 2.2 | 2.6 | -11.2 | 45.8 | -5.9
COc1cccc(C(=O)Oc2c(Br)cc(Br)cc2/C=N/NC(=O)c2cc(C)[nH]n2)c1 | 42.1* | -0.1 | -0.4 | 5.1 | -5.7 | -2.3 | 8.2
O=C(CCS(=O)(=O)c1ccc(Br)cc1)Nc1ccc(Cl)cc1F | -9.3 | 16.4 | -1.6 | -0.1 | -9.7 | -1.1 | x
Cc1cc(C)c2nc(NNC(=O)c3ccc(S(=O)(=O)N4CCc5ccccc5C4)cc3)sc2c1 | 60.4* | -2.7 | 1.9 | 2.2 | -8.4 | -23.9 | 61.2*
COc1ccc(COc2cc(-c3cccc(OC)c3)nc3ccc(NC(=O)c4ccccc4)cc23)cc1 | 32.1* | -0.4 | 1.4 | 8.8 | 9.2 | -0.8 | 9.2
CC(C)=CCC/C(C)=C/CNC(=O)C[C@H]1C[C@H](C(=O)N2CCCCC2)[C@@]2(CCc3ccccc3)c3[nH]c4cc(-c5ccco5)ccc4c3CCN2C1=O | 44.5* | 6.0 | 2.6 | 0.2 | 1.3 | 15.5 | 10.7
CCOC(=O)c1c(-c2ccccc2Cl)csc1NC(=O)CSc1nc(C)cc(=O)[nH]1 | 27.6* | 8.5 | 0.5 | 1.6 | -8.2 | 4.9 | 55.3*
O=C(N/N=C/c1cc([N+](=O)[O-])ccc1Cl)c1cc(-c2ccccc2)nc2ccccc12 | 35.7* | 6.1 | -1.9 | -0.6 | -7.4 | 6.8 | -0.6
CCn1c(SCC(=O)Nc2ccccc2C)nnc1-c1ccccc1O | -2.1 | 2.6 | -1.9 | -0.5 | -0.3 | -0.9 | x
Cc1ccccc1N1CC(C(=O)Nc2nnc(SCC(=O)Nc3nccs3)s2)CC1=O (stereo unspecified) | 40.4* | 15.8 | 0.2 | -0.6 | 2.8 | -4.4 | 28.7
CCCCNC(=O)c1cc2nc(-c3ccc(OC)cc3)cc(C(F)(F)F)n2n1 | -10.5 | -15.2 | 2.6 | 1.4 | x | 6.0 | x
O=C(NCc1ccco1)c1cc2ccccc2c(=O)o1 | -3.6 | -9.4 | 1.6 | -0.5 | 3.2 | 34.8 | x
CC(C)C[C@@H](CN1CCC[C@@H]1CN1C(=S)NC[C@@H]1Cc1ccc(O)cc1)N1C[C@H](Cc2ccc(O)cc2)N(CC2CCCCCC2)C1=S | 44.1* | 4.1 | -0.2 | 1.5 | x | -55.9 | 28.1
Cc1ccc(-c2nc3cc(C)c(Br)c(C)n3c2Cc2cccc(Cl)c2)cc1 | 6.6 | 9.0 | x | -0.5 | x | x | x
CCOC(=O)c1c(NC(=O)CSc2nc3cc(Cl)ccc3c(=O)n2Cc2ccco2)sc(C(=O)N(C)C)c1C | 38.9* | 1.4 | 3.6 | 6.0 | -5.0 | -1.2 | 8.1
O=C1CC(=C2c3ccccc3-c3ccccc32)C(=O)N1CCN1CCN(c2cccc(Cl)c2)CC1 | 68.9* | 0.0 | -1.4 | 1.5 | -3.8 | 18.7 | 60.3*
SMILES | NadD inh | SUMO1 PPI mod | STEP block | LMPTP inh | Scp1 inh | DNMT1 block | NadD conf
O=[N+]([O-])c1ccc(O)c(/C=N/Nc2ccccn2)c1 | 1.6 | -27.2 | 3.7 | 0.3 | -2.7 | 0.9 | x
Cc1nn(-c2ccccc2)c(N2CCCC2)c1/C=N/NC(=O)c1cc(-c2ccccc2)nc2ccccc12 | 27.4 | 2.1 | 0.2 | 2.8 | -5.3 | -14.8 | x
CCc1ncc(C)[nH]1 | x | x | x | x | -6.2 | x | x
Cc1nc2c3cc(F)ccc3n(Cc3ccc(F)cc3)c2s1 | 3.7 | 1.1 | 0.9 | 3.2 | 1.2 | -10.4 | x
Cc1cc2nc(-c3cccc(Br)c3)c(Cc3ccsc3)n2c(C)c1Br | 41.3* | 7.2 | x | 2.0 | x | x | 18.7
COC(=O)CCCC1=CC2=CC(=O)C(C)(OC(=O)CCc3ccccc3)C(=O)C2=CO1 (stereo unspecified) | 41.4* | 23.9 | -0.7 | 0.2 | -3.6 | -9.8 | 72.2*
CCCc1nc2ccc(C(=O)OC)cn2c1Cc1ccccc1 | -1.4 | 3.3 | 0.5 | 0.3 | x | -7.0 | x
O=C(Nc1ccc(C(=O)O)cc1)/C(=C/c1ccc2c(c1)OCO2)NC(=O)c1cccc(Br)c1 | 10.3 | -5.0 | 1.6 | 0.9 | -0.8 | 4.2 | x
Cc1ccc(-c2csc(N3CCN(c4cc5c(cc4Cl)nc(-c4ccncc4)n5CCN4CCCCC4)CC3)n2)cc1 | 31.1* | 8.2 | 3.2 | 4.1 | 11.9 | 20.9 | 20.1
O=C(NNC(=S)NC(=O)c1cccs1)c1ccc(NC(=O)c2ccccc2)cc1 | 31.6* | 11.7 | 0.2 | -1.3 | -13.2 | 5.2 | 37.3
Cc1ccc(NC(=O)COC(=O)CCC(=O)c2cccs2)cc1C | -9.2 | 2.0 | 0.2 | -0.1 | -20.2 | 0.2 | x
